High-throughput results as filed in PubChem BioAssay.
KCNQ1 act = potentiators or activators of human KCNQ1 potassium channel; P51787; CHO-K1 KCNQ1, thallium flux FluxOR fluorescence; active compounds read high; B-score at 10 µM; actives 0.35% (n = 310,000); AID 2648;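 active = fluorescence ratio B-score, a plate-corrected score, at least three library SD, with initial intensity B-score within 5 SD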
Target sequence (P51787 whole entry, looked up): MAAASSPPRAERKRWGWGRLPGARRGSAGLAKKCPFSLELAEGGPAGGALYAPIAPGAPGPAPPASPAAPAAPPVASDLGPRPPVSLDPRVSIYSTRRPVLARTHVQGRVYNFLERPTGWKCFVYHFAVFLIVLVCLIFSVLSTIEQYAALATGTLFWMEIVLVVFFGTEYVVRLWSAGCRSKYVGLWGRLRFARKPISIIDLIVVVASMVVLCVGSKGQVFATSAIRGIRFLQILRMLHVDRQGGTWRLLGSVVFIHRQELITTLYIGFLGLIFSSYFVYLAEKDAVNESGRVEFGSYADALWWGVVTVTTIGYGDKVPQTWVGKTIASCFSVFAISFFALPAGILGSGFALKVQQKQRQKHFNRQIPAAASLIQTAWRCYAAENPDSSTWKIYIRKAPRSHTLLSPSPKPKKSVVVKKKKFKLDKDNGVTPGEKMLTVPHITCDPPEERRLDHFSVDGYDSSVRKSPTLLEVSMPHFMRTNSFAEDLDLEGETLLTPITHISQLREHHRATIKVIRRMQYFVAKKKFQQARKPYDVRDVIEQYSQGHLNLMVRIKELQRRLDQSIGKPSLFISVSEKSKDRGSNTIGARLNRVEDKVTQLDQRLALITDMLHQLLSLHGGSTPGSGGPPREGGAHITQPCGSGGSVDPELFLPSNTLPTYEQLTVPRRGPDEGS
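Assay system: stable KCNQ1 CHO-K1 line; medium: assay buffer, equal DMSO in all wells; timing: 90 min dye loading and 20 min compound exposure, both at room temperature; technique: kinetic FluxOR thallium fluorescence, 10-s 1-Hz baseline, 110-s post-stimulus read; read-out basis: B score of baseline-normalized fluorescence ratio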
KCNK9 inh = human KCNK9 channel inhibition; Q9NPC2; HEK293 KCNK9, FluxOR thallium flux fluorescence; active compounds read low; B-score at 10 µM; actives 1.2% (n = 310,000);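 active = ratio B-score over 3 SD below the library mean, with starting fluorescence within 5 SD of its mean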;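 also: negative B-score means less thallium flux so channel inhibition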
hERG rescue = shields human hERG channel from block by proarrhythmic agents; Q12809; CHO-hERG, FluxOR thallium flux, dofetilide IC70 present; activation (rescue from dofetilide block), less the hit threshold, % at 10 µM; actives 0.51% (n = 310,000); AID 1511;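 active = activation above the mean of controls blocked by dofetilide plus 5 SD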;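 also: thallium influx through hERG after potassium depolarization seen as dye fluorescence rise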
KCNQ1 inh = inhibitors of human KCNQ1 potassium channel; actives 1.3% (n = 310,000); B-score at 10 µM; CHO-K1 KCNQ1, FluxOR thallium flux fluorescence; active compounds read high;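 active = compounds whose thallium flux B-score, printed positive for inhibition, exceeds three library SD while starting fluorescence stays within three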;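 also: channel opened by potassium depolarization with thallium stimulus after 20 min compound exposure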
Kir21 block = blocks the mouse Kir2.1 inward-rectifier potassium channel; P35561; HEK293-Kir2.1, FluxOR thallium flux fluorescence; active compounds read low; B-score at 10 µM; actives 0.85% (n = 310,000);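 active = fluorescence ratio B-score at or below minus 3 SD of library scores, with starting-brightness B-score within 2 SD, cut at about -4.2 in these data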;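 also: channel flux triggered by added potassium and thallium sulfate stimulus; B-score of peak minus minimum fluorescence over baseline after thallium stimulus; more negative B-score means stronger Kir2.1 block with less thallium influx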
KCNK3 block = human KCNK3 channel inhibition, primary screen; AID 602410; B-score at 10 µM; actives 0.84% (n = 340,000); CHO-KCNK3 thallium flux, FluxOR fluorescence; active compounds read low; O14649;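 active = B-score under library mean minus 4 SD, starting fluorescence ratio at most library mean plus 5 SD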;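 also: more negative B-score means stronger inhibition of thallium flux through KCNK3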
Hits are given with their value; i = inactive; nt = no result given. A selection: hits, their analogues and other compounds. The true share with any hit is near 3.7%.

SMILES	KCNQ1 act	KCNK9 inh	hERG rescue	KCNQ1 inh	Kir21 block	KCNK3 block
CCOC(=O)/C=C/C(=O)Nc1cccc([N+](=O)[O-])c1	i	i	i	i	-6.2	i
ON/C=N/C(=S)Nc1ncc(C(F)(F)F)cc1Cl	20	i	14	i	i	i
CCCCOC(=O)Cn1c(=O)n(CC(=O)OCCCC)c2ccccc21	i	i	i	i	-6.1	i
COc1ccc(CN2CCCC(C(=O)c3cccc(C(F)(F)F)c3)C2)cc1O (centres undefined)	i	i	i	i	-12	i
COc1ccc(OCc2nnc(SC(C)C(=O)Nc3ccc(N4CCOCC4)cc3)n2C)cc1 (centres undefined)	nt	nt	nt	nt	nt	i
COCCCNC(=O)C1CCC(CNS(=O)(=O)c2ccc(C)cc2)CC1 (centres undefined)	i	i	i	i	i	nt
O=C(O)CSCC(=O)N(Cc1ccccc1)c1nc(-c2ccccc2)c(-c2ccccc2)s1	i	i	i	8	i	i
O/N=C/c1cc(Cl)ccc1OCc1cccc2ccccc12	i	-11	i	7	i	nt
O=C(NC(=S)N1CCc2ccccc21)c1ccc(Br)o1	81	i	12	i	i	i
COc1cc2ccccc2cc1C(=O)NCC(c1cccs1)N(C)C (centres undefined)	i	i	i	i	i	i
O=C(N/N=C/C1=C(N2CCOCC2)C(=C\c2ccccc2)/CC1)Nc1ccccc1	i	i	i	i	i	i
O=C(Nc1cccc2cccnc12)c1ccc(Cl)cc1Cl	i	i	i	i	i	i
COc1ccccc1C1CCN(C(=O)c2ccccc2)CC1	i	i	i	i	i	i
C=CCn1c(SCC(=O)c2ccc(OC)cc2)nnc1-c1ccc2c(c1)OCO2	i	i	i	i	i	i
Cc1ccc(C)c(N2CCN(CCCNC(=O)Cn3cccc3C(=O)c3ccccc3)CC2)c1	i	i	i	i	-5.4	i
CC1(C)CC(=O)C=C(Nc2ccc(C(=O)O)c(O)c2)C1	i	i	i	i	i	i
O=C(Nc1cccc2c1[nH]c1ccccc12)C(F)(F)F	i	i	i	6	i	i
COc1ccc(C(=O)Nc2ccc(Cl)cc2C(=O)NCc2ccco2)cc1	i	i	i	i	i	i
O=C(c1ccco1)N1CCN(C(=O)C2CC(=O)N(c3ccccc3)C2)CC1 (centres undefined)	i	i	i	i	i	i
CCOC(=O)C1(Cc2cccc(OC)c2)CCN(C/C=C/c2ccc(OC)cc2)CC1	i	i	i	7	i	i
CSc1ncccc1C(=O)OCC(=O)Nc1ccc(C)c(S(=O)(=O)N2CCOCC2)c1	nt	nt	nt	nt	nt	i
Nc1ccccc1C(=O)C[C@H](N)C(=O)O	nt	nt	nt	nt	nt	i
Cc1ccccc1C(=O)Nc1ccccc1NC(=O)c1ccccc1Br	i	i	i	i	i	i
O=C(Nc1ccc(Cl)cc1C(F)(F)F)c1ccccc1	i	i	i	i	i	i
O=C(CCc1ccccc1Cl)Nc1ccc(S(=O)(=O)N2CCOCC2)cc1	i	i	7.0	i	i	i
SMILES	KCNQ1 act	KCNK9 inh	hERG rescue	KCNQ1 inh	Kir21 block	KCNK3 block
Cc1nnc(NC(=O)c2sc3ccccc3c2Cl)s1	i	i	i	i	i	i
Cc1nn(-c2ccc(Cl)cc2)c2sc(C(=O)c3c(N)n(C)c(=O)n(C)c3=O)cc12	i	i	24.1	i	i	i
CC(C)(C)c1ccc(OCc2ccc(C(=O)N/N=C/c3ccc([N+](=O)[O-])cc3)o2)cc1	i	i	i	7	i	i
Cc1ccc(CC2(c3ccccc3)NC(=O)NC2=O)cc1 (centres undefined)	nt	nt	nt	nt	nt	i
NC(=O)c1cc([N+](=O)[O-])ccc1NCC1CCCCC1	nt	nt	nt	nt	nt	i
O=C(Nc1ccccc1N1CCOCC1)c1ccc(N2CCCC2=O)cc1	nt	nt	nt	nt	nt	i
Cc1ccc(S(=O)(=O)n2nccc2-c2c(-c3ccccc3)noc2C)cc1	i	-7.2	i	i	i	i
CCOC(=O)c1ccc(N2CCN(c3cc(C)ccc3C)CC2)c(N)c1	i	-6.8	i	i	i	i
COC(=O)c1ccccc1NC(=O)CSc1nc(NC(=O)c2ccccc2)c2c(C)c(C)oc2n1	i	i	i	i	i	-10.4
COCCCNC(=S)N1CCN(S(C)(=O)=O)CC1	i	i	i	i	i	i
CC(C)(C)Cc1nc2ccccc2n1CCc1ccccc1	i	i	i	i	-6.1	i
CC(C)c1nc2sc3ccccc3c(=O)c2c(=O)n1Cc1ccccc1	i	i	i	6	i	i
CN1CCN(CC(=O)N2c3ccccc3C(C)(c3ccccc3)CC2(C)C)CC1 (centres undefined)	i	i	i	i	-6.2	i
CCCc1c(O)nc(SCCN(CC)CC)n(C(=O)c2ccccc2)c1=O	i	i	i	i	i	i
Cc1ccccc1NC1=NC(=S)N(c2ccccc2)C12CCCCC2	15	i	12	i	i	i
CCOc1ccc2[nH]c(=O)c(CN(Cc3ccco3)Cc3nnnn3Cc3ccccc3)cc2c1	i	i	i	i	i	i
N#CC1=C(N)C(C#N)(C#N)C(c2ccc[nH]2)C2CCCC=C12 (centres undefined)	i	i	i	i	-4.89	i
CCNC(=S)N(Cc1c(C)noc1C)c1ccccc1	i	i	i	i	i	i
COc1ccc(NS(=O)(=O)c2ccc(O)c(C(=O)OCC(=O)NC(C)C3CC4CCC3C4)c2)cc1 (centres undefined)	i	i	i	i	i	i
COC(=O)c1ccccc1NC(=O)Cn1nc2n(C)c3ccccc3n2c(=O)c1=O	i	i	i	i	i	nt
CN(C)CC/C=C1/c2ccccc2Sc2c(O)cc(Cl)cc21	i	i	i	i	i	i
CCOC(=O)N1CCN(c2nc3ccccc3nc2C(C#N)C(=O)NCCc2ccccc2)CC1 (centres undefined)	i	i	i	8	i	i
O=C(CCN1CCc2ccccc2C(c2ccccc2)C1)c1ccc2c(c1)OCCO2 (centres undefined)	i	i	i	11	i	i
CC(=O)c1ccc(NC(=S)NC(=O)c2c(Cl)c(C)nn2C)cc1	11	i	i	i	i	i
CCCSc1nc(C)cc(C)c1S(C)(=O)=O	i	i	i	i	i	i
SMILES	KCNQ1 act	KCNK9 inh	hERG rescue	KCNQ1 inh	Kir21 block	KCNK3 block
COc1ccc(CNC(=O)C2CCN(S(=O)(=O)c3cccc4nsnc34)CC2)cc1	i	i	i	i	i	i
CCOC(=O)c1ccc(NC(=S)NNC(=O)c2cc(-c3cccnc3)nc3ccccc23)cc1	i	i	i	10	i	i
CCN(CC1COc2ccccc2O1)S(=O)(=O)c1ccc(C)cc1 (centres undefined)	i	i	i	i	-4.84	i
OCCNCCOc1ccccc1F	i	i	i	i	i	i
Nc1c(-c2ccccc2Cl)cnn1-c1cccc([N+](=O)[O-])c1	i	-7.6	i	i	i	i
Cc1nc(N2CCN(C)CC2)c2c(C)c(C(=O)Nc3ccc(C)c(F)c3)sc2n1	i	i	i	i	-6	i
Cc1ccc(NC(=O)c2ccc3c(c2)OCCO3)cc1S(=O)(=O)Nc1cccc(Cl)c1	i	i	i	6	i	i
